# Hits are enriched below; roughly 6.4% of the tested compounds scored in any of these assays.
# WT yeast gro inh: growth inhibition of WT strain, primary screen, mitochondrial fusion inhibitor project, WT and mutant strains, chemical genetic. mitochondrial fusion phenotypic screen. inhibition, % at 10 µM. 190,000 tested, 2.1% active; in the data active = inhibition above about 58%; tested in S. cerevisiae
# TbMetRS inhib: T. brucei MetRS inhibitors, primary screen, biochemical, luminescence | 360,000 tested, 0.4% active | AID 624268, 2012 | purified T. brucei MetRS, ATP depletion, Kinase-Glo luminescence | inhibition, % at 11.9 µM | methionyl-tRNA synthetase (Trypanosoma brucei brucei);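 active = inhibition above a per-plate cutoff of the control wells' mean inhibition plus 3 SD, cut at about 5.5% in these data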;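 note: 0% = DMSO wells median and 100% = median of wells with control inhibitor compound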
#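 Material: T. brucei methionyl-tRNA synthetase, purified; reagent: substrates ATP, L-methionine and bulk Escherichia coli tRNA; dosing: 11.9 µM single point; timing: 15 min plus 2 h at 25 °C; detection: luminescence of leftover ATP; evaluation: % inhibition; control set: DMSO-only wells as low control; replicates: singlicate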
# MPTP inh: mitochondrial permeability transition pore inhibitors, primary screen, biochemical, isolated mouse mitochondria, absorbance | 360,000 tested, 1.4% active | AID 602449, 2012 | inhibition, % at 10 µM | Ca2+ swelling absorbance, 30 min;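 active = inhibition of 50% or more, scaled per plate between neutral and stimulator controls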;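 note: 0% = DMSO wells given calcium and 100% = 1 mM EGTA wells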
# EBV gp42 block: Epstein-Barr virus gp42 inhibitors, primary screen, biochemical, uHTS, fluorescence polarization | 220,000 tested, 0.42% active | Fluorescence polarization binding assay, mP read-out | inhibition, % (tested at 21.74 µM); in the data active = inhibition above about 50%
# Target sequence (Q1HVG2 whole entry, looked up): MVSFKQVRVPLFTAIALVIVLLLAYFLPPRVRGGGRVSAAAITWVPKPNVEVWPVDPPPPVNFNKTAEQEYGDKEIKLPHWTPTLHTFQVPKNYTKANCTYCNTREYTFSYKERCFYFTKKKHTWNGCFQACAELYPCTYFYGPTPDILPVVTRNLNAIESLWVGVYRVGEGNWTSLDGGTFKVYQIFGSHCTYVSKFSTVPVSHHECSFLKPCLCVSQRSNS
# NR3A LBD binder: binders of NR3A ligand-binding domain, primary screen, biophysical, differential scanning fluorimetry, uHTS; 340,000 tested, 2.5% active; Glutamate receptor ionotropic, NMDA 3A (GRIN3A) ligand-binding domain; Tm shift relative to glycine control, % at 25 µM; NR3A LBD differential scanning fluorimetry, Tm shift; 0% = protein alone, 100% = glycine-bound protein; AID 1259313, 2017;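 active = melting temperature shift of at least 10% of the positive control shift, at one fixed dose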
# CHOP inhibitor: inhibitors of CHOP promoter induction, primary screen, cell-based, unfolded protein response, luciferase reporter; CHO-K1 CHOP-promoter luciferase, tunicamycin-induced, 15-18 h; inhibition, % at 10 µM; 220,000 tested, 3.8% active; AID 2732, 2010;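 active = compounds that reduced the stress-induced luciferase reporter signal by more than about 70% of percent inhibition, limit read from the data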;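 note: 0% = tunicamycin plus vehicle and 100% = wells without tunicamycin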
# Rh123 counter: fluorescence retest of MPTP screen hits in isolated mitochondria, single concentration; shares compounds with MPTP inh; membrane potential, Rhodamine 123 fluorescence; inhibition, % at 10 µM; 5,000 tested, 78% active; in the data active = inhibition above about 22%;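 note: 0% = DMSO vehicle and 100% = positive control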
# MPTP abs DR: mitochondrial permeability transition pore inhibitors, dose response, biochemical, absorbance, uHTS hits | shares compounds with MPTP inh | isolated mitochondria swelling | IC50, µM | 780 tested, 58% active | AID 651561, 2012; in the data active = IC50 below about 20 µM
# MPTP cs DR: fluorescent counter-screen in isolated mitochondria, dose response, counter-screen for MPTP inhibitor project, biochemical, fluorescence, uHTS hits; IC50, µM; shares compounds with MPTP inh; isolated mitochondria counterscreen, fluorescence read-out; 780 tested, 49% active; in the data active = IC50 below about 80 µM
# Starred values were filed as active, the others as inactive; i = inactive; . = no result shown; + = active, no number.
SMILES,WT yeast gro inh,TbMetRS inhib,MPTP inh,EBV gp42 block,NR3A LBD binder,CHOP inhibitor,Rh123 counter,others
COC(=O)c1cc2ccc(OC)c(OC)c2c(=O)s1,-6,-1,2,-3,-1,-9,.,
CC(=O)c1c(C)[nH]c(C(=O)Nc2ccc(Cl)c(S(=O)(=O)N3CCOCC3)c2)c1C,7,0,64*,-15,-6,0,80*,
O=C(NS(=O)(=O)c1ccccc1[N+](=O)[O-])c1ccccc1,.,0,-1,.,0,.,.,
COc1cccc(OCC(O)CN2CCC(CN3C(=O)c4cccc5cccc(c45)C3=O)CC2)c1 (stereo not drawn),20,0,72*,-11,-2,45,50*,
Cc1nnc(N/N=C/c2cc([N+](=O)[O-])c(N3CCC(C)CC3)cc2N2CCC(C)CC2)n1N,8,0,83*,-14,-7,44,66*,
O=C(NCc1ccccn1)Nc1ccc(Cl)c(Cl)c1,4,2,51*,-3,2,45,85*,
CCOC(=O)c1nnc(-c2cccs2)nc1Oc1ccc(Cl)cc1,-2,0,+,-11,1,33,-5,MPTP abs DR=>100;MPTP cs DR=>80
O[C@@H]1CN(Cc2ccc(-n3cccn3)cc2)CC[C@H]1N1CCN(c2ccccc2F)CC1,.,0,69*,.,-1,.,59*,
CC(=O)c1c(C)[nH]c(C(=O)Nc2ccc(C)c(S(=O)(=O)N(C)C)c2)c1C,1,0,3,-7,-2,-21,.,
O/N=C/c1ccc(OCc2ccccc2)c(Br)c1,54,1,0,-20,-6,27,.,
CCOC(=O)C1C2C=CC3(CN(Cc4ccccc4)C(=O)C13)O2 (stereo not drawn),-13,0,3,-16,1,11,.,
O=C(COC(=O)c1cccnc1)Nc1ccc(F)cc1,4,0,1,-16,3,-1,.,
Fc1cccc(CCN2CCNC[C@@H]2Cc2ccccc2)c1,.,0,22,.,-4,.,.,
O=C(Nc1cccnc1)Nc1cc(Cl)cc(Cl)c1,77*,4,89*,18,21*,14,98*,
O=C(NC1CCCCC1)C(c1ccncc1)N(Cc1ccc(F)cc1)C(=O)c1ccccn1 (stereo not drawn),.,-1,0,.,0,.,.,
COC(=O)Cc1ccc(NC(=S)NCCSc2ccc(Cl)cc2)cc1,.,1,63*,9,-2,23,77*,
O=C(Nc1ccc(Oc2ccccc2)cc1)c1csc([C@H]2C[C@H](O)[C@@H](CO)O2)n1,.,0,81*,.,.,.,74*,
COc1ccc(C(=O)OCC(=O)c2ccc[nH]2)c(OC)c1,.,0,1,.,-1,.,.,
O=C(Nc1cccc(Cl)c1)Nc1cnccn1,.,0,0,.,-28,.,.,
COC(=O)c1ccccc1NC(=O)Nc1ccc(C)cn1,12,0,0,8,0,13,.,
O=C(CSC1=NS(=O)(=O)c2cc(Cl)ccc2N1)Nc1cccc(F)c1,.,1,62*,.,19*,.,56*,
COC(=O)C1=C(C)N(Cc2ccccc2)C(=NCc2cccc(C(F)(F)F)c2)N[C@H]1c1cccc(F)c1,.,0,80*,.,-37,.,-5,
O=C(NC(Nc1nc2ccc([N+](=O)[O-])cc2s1)(C(F)(F)F)C(F)(F)F)c1cccnc1,16,-2,87*,0,1,90*,97*,
Cc1ccc(-n2nc(C(=O)N3CCOCC3)cc2-c2ccc(Cl)cc2)cc1,-19,-1,1,-5,-2,46,.,
COc1cccc(NC(=O)C(Sc2nnc(-c3ccncc3)n2-c2ccc(Cl)cc2)c2ccccc2)c1 (stereo not drawn),17,0,0,-4,0,34,.,
SMILES,WT yeast gro inh,TbMetRS inhib,MPTP inh,EBV gp42 block,NR3A LBD binder,CHOP inhibitor,Rh123 counter,others
CN(C)CCN1CC(C(=O)O)CC1=O (stereo not drawn),-3,0,-3,-8,1,-3,.,
CC1CCCCC1NC(=S)Nc1ccc(SC(F)F)cc1 (stereo not drawn),69*,0,66*,-2,10,-12,91*,
CC(C)=CCC[C@H](C)CC1Cc2[nH]c(=S)[nH]c(=O)c2C(c2ccc(Cl)cc2)O1 (stereo partly drawn),.,-1,-1,.,.,.,.,
COc1ccc(CCNc2c(C)c(C)nc3ncnn23)cc1,-5,-1,74*,-10,3,.,83*,
COc1cc(NC(=O)c2ccco2)ccc1NC(=O)c1ccccc1Cl,1,-2,1,2,-1,20,.,
COc1ccc(NC(=O)CN2CCCCC2)cc1S(=O)(=O)N1CCCCC1,.,0,-1,.,3,.,.,
COc1ccccc1NS(=O)(=O)c1cc(NC(=O)c2ccc3ccccc3n2)ccc1Cl,9,0,-1,-19,-6,23,.,
CCCCCn1c(=O)[nH]c2cc(C(=O)O)ccc2c1=O,6,-2,0,-11,2,30,.,
COc1ccc(NS(=O)(=O)c2ccc(O)c(NC(=O)c3ccc(S(=O)(=O)N4CCCCCC4)cc3)c2)cc1,-7,-1,66*,-4,16*,27,49*,
COC(=O)c1ccc(C2=NOC(C)(c3sc(-c4ccccc4)nc3C)C2)cc1 (stereo not drawn),.,0,0,-6,-7,11,.,
O=C(COc1ccc(Cl)cc1)Nc1ncc([N+](=O)[O-])s1,25,-1,95*,-7,-4,33,103*,
CC(NC(=O)Nc1nnc(C(F)(F)F)s1)(C(F)(F)F)C(F)(F)F,70*,-1,94*,1,2,89*,110*,
Cc1cc2oc(C(=O)Nc3ccc(S(=O)(=O)N4CCCC(C)C4)cc3)cc(=O)c2cc1Cl (stereo not drawn),-3,0,73*,-10,14*,-2,7,MPTP abs DR=>100;MPTP cs DR=<2.5*
COc1cccc(C(=O)Nc2ccc3c(c2)n(C)c(=O)n3C)c1,.,0,-1,.,-1,.,.,
COCc1nc(-c2ccc(-c3ccccc3)nc2OC)no1,-1,-1,1,-26,-2,-11,.,

# Screening results: PubChem, several laboratories
